Measurements of several laboratories.
Each line is one published result; the experiments were not run side by side.
MET M1250T: Hepatocyte growth factor receptor (MET, Homo sapiens, UniProt P08581, M1250T)
MET Y1235D: Hepatocyte growth factor receptor (MET, Homo sapiens, UniProt P08581, Y1235D)
MET: Hepatocyte growth factor receptor (MET, Homo sapiens, UniProt P08581)

SMILES | target | observed | mode | method | concentration | quantity | result
Cc1ccc(C(=O)Nc2ccc(CN3CCN(C)CC3)c(C(F)(F)F)c2)cc1C#Cc1cnc2cccnn12 | MET M1250T | cell-free assay | – | – | 23.5 nM | remaining signal | 86%
CN(c1nccc(-c2cnn3ncccc23)n1)C1CC1 | MET Y1235D | binding | – | – | 1 µM | remaining binding | 100%
CC/C(=N\NC(=O)NCc1cccc(O)c1)c1ccc(O)c(C)c1O | MET Y1235D | enzyme activity | inhibitor | – | 0.1 µM | inhibition | 0.7%
CC1=C(C#N)[C@@H](c2ccc3[nH]nc(C)c3c2)C(C#N)=C(c2ccc(Cl)cc2)N1 | MET Y1235D | cell-free assay | – | competition with immobilised ligand | 1 µM | remaining binding | 52.6%
Cc1ccc(C(=O)NCc2ccsc2)cc1C#Cc1cn(C(C)C)c2ncnc(N)c12 | MET | enzyme activity | inhibitor | – | 1 µM | activity vs control | 86%
O=C1Nc2ccc(Cl)cc2C1=Cc1cc(Cl)c(O)c(Cl)c1 | MET | cell-free assay | – | – | 0.5 µM | remaining signal | 96.4%
N[C@@H]1CCN(c2nccc(-c3cnn4ncccc34)n2)C1 | MET Y1235D | binding | – | – | 1 µM | remaining binding | 100%
O=C(Nc1ccc(Cl)cc1)c1ccccc1NCc1ccncc1 | MET | cell-free assay | – | – | 0.5 µM | remaining signal | 92.2%
Cc1nccc(COC(=O)N2C[C@@H]3[C@@H](CNC(=O)c4ccc5[nH]nnc5c4)[C@@H]3C2)n1 | MET Y1235D | cell-free assay | – | competition with immobilised ligand | 1 µM | remaining binding | 92%
O=C(Nc1cnn(-c2csc(C(=O)NC3COC3)c2)c1)Nc1ccccc1Cl | MET | enzyme activity | inhibitor | – | 5 µM | remaining activity | 102%
CN(C)c1ncc(F)c(-c2cnn3ncccc23)n1 | MET M1250T | binding | – | – | 1 µM | remaining binding | 100%
Cc1c[nH]c2nccc(Oc3c(F)cc(Nc4cc(Cl)nc(N)n4)cc3F)c12 | MET | cell-free assay | – | competition with immobilised ligand | 0.1 µM | remaining binding | 83%
Cc1cc(NC(=O)c2cccc3cc(-c4cccc5[nH]nc(N)c45)ccc23)ccc1F | Hepatocyte growth factor receptor (MET, Homo sapiens, UniProt P08581, Y1230H) | enzyme activity | inhibitor | – | 0.1 µM | activity vs control | 106%
Cc1cnc(NC2CCOCC2)nc1-n1cnc(C(=O)NC(CN)c2cc(F)cc(Cl)c2)c1 (stereo not shown) | Hepatocyte growth factor receptor (MET, Homo sapiens, UniProt P08581, D1228H) | enzyme activity | inhibitor | radiometric | 1 µM | remaining activity | 98%
Cc1sc(C(=O)NC2COC2)cc1-n1cc(NC(=O)Nc2c(F)cccc2Cl)cn1 | MET | enzyme activity | inhibitor | – | 10 µM | remaining activity | 77%
Nc1ncnc2occ(-c3ccc(NC(=O)Nc4cc(C(F)(F)F)ccc4F)cc3)c12 | MET M1250T | cell-free assay | – | – | 20 µM | remaining signal | 4.1%

SMILES | target | observed | mode | method | concentration | quantity | result
CC(C)CC(=O)N1CCc2nc(-c3ccc(Br)cc3)nc(N(C)Cc3ccccc3)c2C1 | MET Y1235D | cell-free assay | – | competition with immobilised ligand | 0.1 µM | remaining binding | 100%
CC(C)(O)[C@H]1CC[C@H](Nc2ccc3ncc(-c4cccc(C(F)(F)F)c4)n3n2)CC1 | MET | enzyme activity | inhibitor | – | 1 µM | remaining activity | 99.8%
Cc1ccc(NC(=O)c2ccc(C)c(C(F)(F)F)c2)cc1C#Cc1nn(C2CCC(O)CC2)c2ncnc(N)c12 (stereo not shown) | Hepatocyte growth factor receptor (MET, Homo sapiens, UniProt P08581, Y1230C) | cell-free assay | – | – | 10 µM | remaining signal | 139%
CN(CCCC(F)(F)F)c1nccc(-c2cnn3ncccc23)n1 | MET M1250T | binding | – | – | 1 µM | remaining binding | 100%
O=C1NC(=O)c2cc(Nc3ccc(F)cc3)c(Nc3ccc(F)cc3)cc21 | MET | cell-free assay | – | – | 0.5 µM | remaining signal | 96.7%
CN1CCN(c2cnc3c(C4CCN(C(=O)c5ccc(OC(F)(F)F)cc5N)CC4)ncnc3c2)CC1 | MET M1250T | cell-free assay | – | competition with immobilised ligand | 1 µM | remaining binding | 100%
C[C@H]1CCN(c2nccc(-c3cnn4ncccc34)n2)C1 | MET M1250T | binding | – | – | 1 µM | remaining binding | 50%
CNC(=O)c1cc2c(Oc3ccc(NC(=O)C4(C(=O)Nc5ccc(F)cc5)CC4)cc3)ccnc2cc1OC | Hepatocyte growth factor receptor (MET, Homo sapiens, UniProt P08581, Y1230D) | enzyme activity | inhibitor | radiometric | 1 µM | inhibition | 100%
Oc1ccc(-c2nc(-c3ccncc3)c(-c3ccc(F)cc3)[nH]2)cc1 | MET | cell-free assay | – | – | 0.5 µM | remaining signal | 94.4%
O=C(N[C@H]1CCCCC/C=C\C2C[C@@]2(C(=O)O)NC(=O)[C@@H]2C[C@@H](Oc3ccncc3)CN2C1=O)OC1CCCC1 (stereo partly shown) | MET M1250T | cell-free assay | – | competition with immobilised ligand | 1 µM | remaining binding | 92%
COc1ccnn2ncc(-c3ccnc(N(C)C)n3)c12 | MET M1250T | binding | – | – | 1 µM | remaining binding | 100%
O=C(O)c1cc(-c2ccc(C3CCNCC3)cc2)c2ccc(-c3ccc(C(F)(F)F)cc3)cc2c1 | MET Y1235D | cell-free assay | – | competition with immobilised ligand | 1 µM | remaining binding | 100%
F[C@@H]1CCN(c2nccc(-c3cnn4ncccc34)n2)C1 | MET M1250T | binding | – | – | 1 µM | remaining binding | 100%
NS(=O)(=O)c1cc(NC(=O)Cc2ccccc2)ccc1Oc1cccc(Cl)c1 | MET | cell-free assay | – | competition with immobilised ligand | 1 µM | remaining binding | 91%
CC(C)(C)c1nc(-c2cccc(NS(=O)(=O)c3c(F)cccc3F)c2F)c(-c2ccnc(N)n2)s1 | MET | enzyme activity | inhibitor | radiometric | 1 µM | remaining activity | 89%
